Laboratory results published in ChEMBL document CHEMBL1142242, “Indanylacetic acid derivatives carrying 4-thiazolyl-phenoxy tail groups, a new class of potent PPAR alpha/gamma/delta pan agonists: synthesis, structure-activity relationship, and in vivo efficacy” (J Med Chem, 2007).
≈ marks a conversion by molar mass, not a printed value. Calls of active or inactive are those of the source. No cut-off for these calls is given here.

Assays:
Rattus norvegicus = experiment: Reduction of FFA level in ZDF rat at 10 mg/kg, po after 21 days; format: functional, organism-based; design: dose 10 mg/kg
How it was run: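 Male ZDF rats, on chow 4-8 weeks to confirm hyperglycemia, grouped by equal baseline blood glucose; oral dosing once daily for 21 days in 0.5% methylcellulose in water; bled ~24 h after last dose; plasma FFA measured.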

Mus musculus [1] = experiment: Reduction of blood glucose level in orally dosed db/db mouse at 1 mg/kg after 8 days; format: functional, organism-based; design: dose 1 mg/kg
How it was run: (§1)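 Female db/db mice, on chow 3-4 weeks to confirm hyperglycemia, grouped by equal baseline blood glucose; oral dosing once daily in 0.5% methylcellulose in water; blood glucose by analyzer ~24 h after last dose; percent change vs vehicle = ((Tf/Ti)/(Vf/Vi) − 1) × 100.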

Mus musculus [2] = experiment: Reduction of blood glucose level in orally dosed db/db mouse at 3 mg/kg after 8 days; format: functional, organism-based; design: dose 3 mg/kg; how it was run: as §1
Mus musculus [3] = experiment: Reduction of blood glucose level in orally dosed db/db mouse at 10 mg/kg after 8 days; format: functional, organism-based; design: dose 10 mg/kg; how it was run: as §1
Mus musculus [4] = experiment: Reduction of plasma triglyceride level in male human apoA1 transgenic mouse at 10 mg/kg; format: functional, organism-based; design: dose 10 mg/kg
How it was run: (§2)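 hApoA1 transgenic mice, 6 weeks old at purchase, grouped by equal baseline plasma triglyceride; oral dosing once daily for 7 days in 0.5% methylcellulose in water; bled ~24 h after last dose; plasma triglyceride and HDLc by autoanalyzer; mean ± SEM, 6-8 mice.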

Mus musculus [5] = experiment: Increase of plasma HDLc level in male human apoA1 transgenic mouse at 10 mg/kg; format: functional, organism-based; design: dose 10 mg/kg; how it was run: as §2
Mus musculus [6] = experiment: Increase of plasma HDLc level in female human apoA1 transgenic mouse at 10 mg/kg; format: functional, organism-based; design: dose 10 mg/kg; how it was run: as §2
Cytochrome P450 1A2 = Cytochrome P450 1A2 (Homo sapiens, UniProt P05177); experiment: Inhibition of CYP1A2; format: ADME
How it was run: (§3)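 Enzyme assays per CYP isoform (1A2, 2C8, 2D6, 3A4), with turnover of an appropriate fluorescent substrate as read-out; IC₅₀ reported.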

[7] = molecular target: Peroxisome proliferator-activated receptor delta (Mus musculus, UniProt P35396); experiment: Agonist activity at mouse PPAR delta
[8] = Aqueous solubility at pH 6.8; format: physicochemical
[9] = Cmax in mouse at 10 mg/kg, po; format: ADME, organism-based; design: dose 10 mg/kg, route oral; details: in vivo
How it was run: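 Mice dosed orally in 0.5% methylcellulose vehicle; plasma Cmax reported.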

[10] = molecular target: T1, Peroxisome proliferator-activated receptor delta (Homo sapiens, UniProt Q03181); experiment: Agonist activity at human PPAR delta expressed in CV1 cells by GAL4 transactivation assay
T1 sequence (Q03181 whole entry): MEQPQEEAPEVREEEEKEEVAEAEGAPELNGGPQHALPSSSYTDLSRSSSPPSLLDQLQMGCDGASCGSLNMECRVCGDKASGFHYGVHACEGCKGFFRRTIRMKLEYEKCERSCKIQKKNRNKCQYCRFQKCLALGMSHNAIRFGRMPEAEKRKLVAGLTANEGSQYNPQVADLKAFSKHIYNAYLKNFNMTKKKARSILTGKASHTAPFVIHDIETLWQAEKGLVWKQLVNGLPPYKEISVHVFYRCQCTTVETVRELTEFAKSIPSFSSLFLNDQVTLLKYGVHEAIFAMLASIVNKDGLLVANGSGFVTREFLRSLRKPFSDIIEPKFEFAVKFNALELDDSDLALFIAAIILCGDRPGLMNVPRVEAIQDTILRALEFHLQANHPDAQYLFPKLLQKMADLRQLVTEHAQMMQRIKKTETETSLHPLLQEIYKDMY

Cytochrome P450 2C8 = Cytochrome P450 2C8 (Homo sapiens, UniProt P10632); experiment: Inhibition of CYP2C8; format: ADME; how it was run: as §3
Cytochrome P450 2C9 = Cytochrome P450 2C9 (Homo sapiens, UniProt P11712); experiment: Inhibition of CYP2C9; format: ADME
Cytochrome P450 2D6 = Cytochrome P450 2D6 (Homo sapiens, UniProt P10635); experiment: Inhibition of CYP2D6; format: ADME; how it was run: as §3
Cytochrome P450 3A4 = Cytochrome P450 3A4 (Homo sapiens, UniProt P08684); experiment: Inhibition of CYP3A4; format: ADME; how it was run: as §3
Androgen receptor = Androgen receptor (Homo sapiens, UniProt P10275); experiment: Displacement of [3H]dihydrotestosterone from human recombinant androgen receptor expressed in SF9 baculovirus cells
Estrogen receptor = Estrogen receptor (Mus musculus, UniProt O08537+P19785); experiment: Displacement of [3H]O-estradiol from ER in Swiss mouse uteri; format: protein assay
Glucocorticoid receptor = Glucocorticoid receptor (Homo sapiens, UniProt P04150); experiment: Displacement of [H]dexamethaxone from glucocorticoid receptor in HUH cells; format: cell-based
Progesterone receptor = Progesterone receptor (Homo sapiens, UniProt P06401); experiment: Displacement of [3H]progesterone from progesterone receptor in T47D cells; format: cell-based
How it was run: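 Cytosol from T47D cells incubated overnight at 4 °C with ³H-progesterone at 10 nM final, with or without compound. DMSO defined total binding and 1 µM unlabelled progesterone defined nonspecific binding. Bound and free ligand were separated on a spin plate, and the flow-through was counted by scintillation.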

[11] = molecular target: T2, Peroxisome proliferator-activated receptor alpha (Homo sapiens) (UniProt Q07869); experiment: (§4) Agonist activity at human PPAR alpha expressed in CV1 cells by GAL4 transactivation assay; format: functional, cell-based; details: CV-1
T2 sequence (whole entry): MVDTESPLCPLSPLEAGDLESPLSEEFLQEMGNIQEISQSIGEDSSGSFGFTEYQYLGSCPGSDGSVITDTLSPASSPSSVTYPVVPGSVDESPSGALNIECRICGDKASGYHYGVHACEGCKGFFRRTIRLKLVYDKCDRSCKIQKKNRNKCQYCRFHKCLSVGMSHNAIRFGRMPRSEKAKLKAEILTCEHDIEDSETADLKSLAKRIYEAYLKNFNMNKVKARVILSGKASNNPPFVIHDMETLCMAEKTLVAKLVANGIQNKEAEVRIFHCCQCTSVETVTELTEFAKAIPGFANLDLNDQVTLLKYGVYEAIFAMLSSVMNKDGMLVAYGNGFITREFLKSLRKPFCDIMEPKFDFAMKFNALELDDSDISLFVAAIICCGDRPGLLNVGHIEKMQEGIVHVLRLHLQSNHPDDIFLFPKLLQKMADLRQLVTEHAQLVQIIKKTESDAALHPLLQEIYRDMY
How it was run: (§5)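 CV-1 cells plated, grown overnight at 37 °C in 5% CO₂, then transfected with GAL4-fused human PPARα ligand binding domain, pFR-LUC and pRL-SV40 reporter DNAs by lipofection. After a further overnight incubation, cells were exposed to compound or vehicle overnight. Activity was read as dual-luciferase reporter signal.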

[12] = molecular target: T3, Peroxisome proliferator-activated receptor alpha (Homo sapiens, UniProt Q07869); experiment: as §4; format: functional, cell-based, CV-1; how it was run: as §5
T3 sequence (Q07869 whole entry): T2 sequence (whole entry)

[13] = molecular target: T3, Peroxisome proliferator-activated receptor alpha; experiment: Agonist activity at human PPAR alpha by FRET assay; format: functional
How it was run: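 Human PPARα ligand binding domain (GST-tagged) association with biotin-labeled co-activator CBP; Eu-labeled anti-GST antibody and streptavidin-APC; incubated 2 h at rt in buffer with or without compound; fluorescence read at 615 or 655 nm emission, 340 nm excitation.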

[14] = molecular target: T1, Peroxisome proliferator-activated receptor delta; experiment: Agonist activity at human PPAR delta by FRET assay; format: functional
[15] = molecular target: T4, Peroxisome proliferator-activated receptor alpha (Mus musculus) (UniProt P23204); experiment: (§6) Agonist activity at mouse PPAR alpha; format: functional
T4 sequence (whole entry): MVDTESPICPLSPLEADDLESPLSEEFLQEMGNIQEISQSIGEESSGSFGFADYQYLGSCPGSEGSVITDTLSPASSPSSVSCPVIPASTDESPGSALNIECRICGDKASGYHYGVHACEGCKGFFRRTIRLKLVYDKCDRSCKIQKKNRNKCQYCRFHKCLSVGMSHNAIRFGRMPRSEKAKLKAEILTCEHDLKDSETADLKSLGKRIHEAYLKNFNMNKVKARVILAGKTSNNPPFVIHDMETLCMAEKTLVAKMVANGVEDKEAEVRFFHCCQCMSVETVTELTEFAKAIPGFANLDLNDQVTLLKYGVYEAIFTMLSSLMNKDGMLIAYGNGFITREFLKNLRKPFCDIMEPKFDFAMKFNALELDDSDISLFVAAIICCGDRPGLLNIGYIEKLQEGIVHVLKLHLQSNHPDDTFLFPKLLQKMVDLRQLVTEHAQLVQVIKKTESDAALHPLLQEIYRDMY

[16] = molecular target: Peroxisome proliferator-activated receptor alpha (Mus musculus, UniProt P23204); experiment: as §6; format: functional

Chain of Cytochrome P450 2D6 (P10635 whole entry): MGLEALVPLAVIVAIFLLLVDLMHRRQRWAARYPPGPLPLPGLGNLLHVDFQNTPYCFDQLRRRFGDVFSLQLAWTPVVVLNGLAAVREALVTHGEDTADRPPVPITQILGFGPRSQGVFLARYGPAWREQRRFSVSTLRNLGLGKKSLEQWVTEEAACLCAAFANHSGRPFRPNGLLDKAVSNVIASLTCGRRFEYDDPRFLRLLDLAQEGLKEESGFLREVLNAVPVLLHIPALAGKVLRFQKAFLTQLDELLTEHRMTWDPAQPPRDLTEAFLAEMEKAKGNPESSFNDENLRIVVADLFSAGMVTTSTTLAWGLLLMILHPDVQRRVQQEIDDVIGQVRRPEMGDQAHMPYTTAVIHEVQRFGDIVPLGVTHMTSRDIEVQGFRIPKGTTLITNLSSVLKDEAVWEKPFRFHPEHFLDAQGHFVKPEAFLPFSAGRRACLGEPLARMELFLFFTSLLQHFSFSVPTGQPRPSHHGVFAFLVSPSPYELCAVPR
Chain of Glucocorticoid receptor (P04150 whole entry): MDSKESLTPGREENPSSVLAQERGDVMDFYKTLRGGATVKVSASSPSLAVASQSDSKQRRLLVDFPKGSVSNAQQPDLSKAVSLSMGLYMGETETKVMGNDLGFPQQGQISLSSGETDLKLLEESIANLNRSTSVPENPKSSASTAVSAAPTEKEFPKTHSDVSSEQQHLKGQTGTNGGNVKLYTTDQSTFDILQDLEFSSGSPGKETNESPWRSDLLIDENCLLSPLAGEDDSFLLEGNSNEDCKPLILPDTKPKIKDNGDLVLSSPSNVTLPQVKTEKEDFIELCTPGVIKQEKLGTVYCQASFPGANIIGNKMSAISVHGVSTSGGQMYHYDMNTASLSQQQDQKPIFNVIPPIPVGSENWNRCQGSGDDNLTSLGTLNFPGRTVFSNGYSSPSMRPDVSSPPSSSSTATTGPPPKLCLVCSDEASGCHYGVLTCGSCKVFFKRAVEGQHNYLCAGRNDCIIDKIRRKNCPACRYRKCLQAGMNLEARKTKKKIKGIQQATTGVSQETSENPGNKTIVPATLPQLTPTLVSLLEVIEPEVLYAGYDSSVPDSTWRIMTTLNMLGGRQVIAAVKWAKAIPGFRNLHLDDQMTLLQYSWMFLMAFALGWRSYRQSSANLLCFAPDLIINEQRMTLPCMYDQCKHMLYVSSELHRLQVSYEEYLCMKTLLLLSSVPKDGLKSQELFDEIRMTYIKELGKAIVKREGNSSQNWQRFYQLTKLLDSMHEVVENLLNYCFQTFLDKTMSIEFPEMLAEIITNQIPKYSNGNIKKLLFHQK
Chain of Cytochrome P450 1A2 (P05177 whole entry, canonical isoform): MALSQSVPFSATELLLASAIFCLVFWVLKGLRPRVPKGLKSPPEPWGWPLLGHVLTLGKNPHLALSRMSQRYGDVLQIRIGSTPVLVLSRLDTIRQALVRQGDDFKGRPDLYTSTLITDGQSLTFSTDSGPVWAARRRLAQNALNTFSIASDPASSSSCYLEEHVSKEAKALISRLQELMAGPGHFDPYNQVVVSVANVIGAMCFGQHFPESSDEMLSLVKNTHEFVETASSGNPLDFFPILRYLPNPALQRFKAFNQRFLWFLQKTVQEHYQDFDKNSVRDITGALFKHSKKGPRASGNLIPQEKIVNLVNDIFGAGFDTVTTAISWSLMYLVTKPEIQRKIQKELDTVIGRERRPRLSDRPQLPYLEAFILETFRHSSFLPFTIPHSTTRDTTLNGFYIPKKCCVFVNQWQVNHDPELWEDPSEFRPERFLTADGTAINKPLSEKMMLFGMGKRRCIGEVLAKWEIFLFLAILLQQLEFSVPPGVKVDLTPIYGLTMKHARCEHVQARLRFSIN
Chain of Androgen receptor (P10275 whole entry): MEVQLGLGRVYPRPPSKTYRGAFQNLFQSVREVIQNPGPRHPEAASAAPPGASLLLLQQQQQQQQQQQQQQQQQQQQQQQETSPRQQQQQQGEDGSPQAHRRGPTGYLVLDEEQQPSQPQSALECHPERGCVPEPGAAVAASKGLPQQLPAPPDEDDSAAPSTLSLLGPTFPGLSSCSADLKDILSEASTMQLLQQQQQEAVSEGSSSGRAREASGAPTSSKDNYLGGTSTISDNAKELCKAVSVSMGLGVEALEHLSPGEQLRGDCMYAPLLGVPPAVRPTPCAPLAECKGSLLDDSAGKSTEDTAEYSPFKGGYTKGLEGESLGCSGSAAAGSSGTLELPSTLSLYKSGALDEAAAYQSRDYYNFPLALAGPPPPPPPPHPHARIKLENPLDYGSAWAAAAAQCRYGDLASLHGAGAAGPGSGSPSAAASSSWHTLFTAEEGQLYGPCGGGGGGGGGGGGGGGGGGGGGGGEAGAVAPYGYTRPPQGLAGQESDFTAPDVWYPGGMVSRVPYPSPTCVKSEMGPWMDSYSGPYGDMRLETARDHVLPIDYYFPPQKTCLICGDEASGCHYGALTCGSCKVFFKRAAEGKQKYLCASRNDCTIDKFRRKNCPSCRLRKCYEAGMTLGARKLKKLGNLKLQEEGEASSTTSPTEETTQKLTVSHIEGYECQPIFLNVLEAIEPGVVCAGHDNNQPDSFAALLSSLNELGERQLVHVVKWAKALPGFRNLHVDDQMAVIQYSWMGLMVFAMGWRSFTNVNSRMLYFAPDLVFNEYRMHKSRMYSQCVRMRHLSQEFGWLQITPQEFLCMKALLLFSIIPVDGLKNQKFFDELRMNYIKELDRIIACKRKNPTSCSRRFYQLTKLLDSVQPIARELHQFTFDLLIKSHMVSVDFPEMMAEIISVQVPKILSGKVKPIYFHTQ
Chain of Cytochrome P450 2C9 (P11712 whole entry): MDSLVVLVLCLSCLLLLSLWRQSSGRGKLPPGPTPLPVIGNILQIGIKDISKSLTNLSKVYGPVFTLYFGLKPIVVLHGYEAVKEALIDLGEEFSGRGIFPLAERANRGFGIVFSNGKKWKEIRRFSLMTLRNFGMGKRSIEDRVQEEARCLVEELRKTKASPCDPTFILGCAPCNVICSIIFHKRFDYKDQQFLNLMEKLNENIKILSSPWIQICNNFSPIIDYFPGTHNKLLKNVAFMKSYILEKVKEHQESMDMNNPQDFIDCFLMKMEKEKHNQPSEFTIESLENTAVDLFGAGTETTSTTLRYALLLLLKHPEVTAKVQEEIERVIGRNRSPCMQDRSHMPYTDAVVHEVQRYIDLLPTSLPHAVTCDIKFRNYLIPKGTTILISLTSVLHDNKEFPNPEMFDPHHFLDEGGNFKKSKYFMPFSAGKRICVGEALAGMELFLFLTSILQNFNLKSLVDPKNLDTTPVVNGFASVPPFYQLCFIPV
Chain of Cytochrome P450 3A4 (P08684 whole entry): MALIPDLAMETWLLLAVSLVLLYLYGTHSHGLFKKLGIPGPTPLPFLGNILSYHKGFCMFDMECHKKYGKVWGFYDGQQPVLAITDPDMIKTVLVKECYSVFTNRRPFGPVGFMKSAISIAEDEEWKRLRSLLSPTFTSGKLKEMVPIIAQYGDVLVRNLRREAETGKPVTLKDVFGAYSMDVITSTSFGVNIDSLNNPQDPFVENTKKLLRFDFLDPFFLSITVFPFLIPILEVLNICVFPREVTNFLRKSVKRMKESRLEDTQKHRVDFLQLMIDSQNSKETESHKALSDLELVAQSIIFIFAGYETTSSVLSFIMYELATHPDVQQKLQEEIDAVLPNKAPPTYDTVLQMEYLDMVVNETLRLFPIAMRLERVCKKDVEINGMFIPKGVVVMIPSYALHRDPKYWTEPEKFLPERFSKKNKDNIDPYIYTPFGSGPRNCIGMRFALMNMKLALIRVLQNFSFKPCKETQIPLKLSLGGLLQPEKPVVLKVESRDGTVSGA
Chain of Progesterone receptor (P06401 whole entry): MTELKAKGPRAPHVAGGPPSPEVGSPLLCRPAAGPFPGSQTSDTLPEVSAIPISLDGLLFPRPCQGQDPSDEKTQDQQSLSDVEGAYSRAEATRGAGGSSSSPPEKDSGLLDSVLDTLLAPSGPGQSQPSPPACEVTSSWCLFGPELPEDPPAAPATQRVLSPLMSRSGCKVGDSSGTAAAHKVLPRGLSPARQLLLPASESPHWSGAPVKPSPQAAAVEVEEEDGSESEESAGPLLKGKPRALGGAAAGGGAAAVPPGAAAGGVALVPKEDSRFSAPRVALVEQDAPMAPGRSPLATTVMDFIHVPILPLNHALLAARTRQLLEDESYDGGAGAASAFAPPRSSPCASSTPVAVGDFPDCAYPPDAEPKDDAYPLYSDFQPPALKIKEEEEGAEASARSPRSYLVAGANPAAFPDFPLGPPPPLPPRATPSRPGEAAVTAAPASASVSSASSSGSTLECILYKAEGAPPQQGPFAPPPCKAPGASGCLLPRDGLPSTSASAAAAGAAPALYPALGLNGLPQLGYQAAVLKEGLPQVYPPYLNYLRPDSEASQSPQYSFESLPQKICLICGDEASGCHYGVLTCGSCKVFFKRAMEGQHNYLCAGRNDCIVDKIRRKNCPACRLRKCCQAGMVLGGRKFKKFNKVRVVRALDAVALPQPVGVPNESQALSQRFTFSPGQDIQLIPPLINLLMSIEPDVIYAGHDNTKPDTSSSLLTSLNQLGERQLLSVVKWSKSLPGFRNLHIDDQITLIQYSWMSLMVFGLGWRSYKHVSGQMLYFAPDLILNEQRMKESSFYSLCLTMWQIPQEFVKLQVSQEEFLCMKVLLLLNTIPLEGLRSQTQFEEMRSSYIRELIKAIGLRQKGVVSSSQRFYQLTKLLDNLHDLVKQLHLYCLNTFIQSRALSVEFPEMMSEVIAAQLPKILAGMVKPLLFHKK

CN(CCOc1ccc(CC2SC(=O)NC2=O)cc1)c1ccccn1 (stereo unspecified)
Activity (Rattus norvegicus): Active | Activity (Mus musculus [1]): Dose-dependent effect | Activity (Mus musculus [2]): Dose-dependent effect | Activity (Mus musculus [3]): Dose-dependent effect

Cc1cc(SCc2sc(-c3ccc(C(F)(F)F)cc3)nc2C)ccc1OCC(=O)O
Activity (Mus musculus [4]): Dose-dependent effect | Activity (Mus musculus [5]): Dose-dependent effect | Activity (Mus musculus [6]): Active

O=C(O)C[C@@H]1CCc2cc(OCCCOc3ccc(-c4nc5c(s4)CCCC5)cc3)ccc21
IC50 (Cytochrome P450 1A2): > 10 µM | EC50 [7]: 84 nM | solubility [8]: 31 µM (≈ 14.4 µg/mL) | Cmax [9]: 20 µM | EC50 [10]: 40 nM | IC50 (Cytochrome P450 2C8): > 10 µM | IC50 (Cytochrome P450 2C9): > 10 µM | IC50 (Cytochrome P450 2D6): > 10 µM | IC50 (Cytochrome P450 3A4): > 10 µM | EC50 (Androgen receptor): > 10 µM | EC50 (Estrogen receptor): > 10 µM | EC50 (Glucocorticoid receptor): > 10 µM | EC50 (Progesterone receptor): > 10 µM | Activity [11]: 100% | EC50 [12]: 152 nM | EC50 [13]: 391 nM | EC50 [14]: 2.2 nM | Activity [15]: 28% | EC50 [16]: > 10 µM
